One block for each compound: values may come before it.
Experiments:
[1] = test system: MDA-MB-231; experiment: Antiproliferative activity against human MDA-MB-231 cells over expressing RSK2 at 100 uM after 48 hrs by MTT assay; type: functional; settings: MDA-MB-231, 48 h
Procedure, shortened: (§1)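 Formazan dissolved in DMSO, absorbance read at 570 nm. Inhibition = (1 − A570 compound/A570 control)×100. Screening concentration 100 μM (control 10 μM). IC50 from curves, ≥3 independent tests, attempted when inhibition at 100 μM exceeded 40%.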

[2] = test system: MCF7; experiment: Antiproliferative activity against human MCF7 cells over expressing RSK2 at 100 uM after 48 hrs by MTT assay; type: functional; settings: MCF7, 48 h; procedure, shortened: as §1
[3] = molecular target: T1, Ribosomal protein S6 kinase alpha-3 (Homo sapiens, UniProt P51812); experiment: Inhibition of RSK2 after 60 mins
Procedure, shortened: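 Recombinant RSK2 (20 ng) preincubated 20 min at room temperature with compound in HEPES pH 7.4 buffer (MgCl2, EGTA, Tween 20, BGG) with 25 μM S6 peptide; started with ATP (10 μM final), 60 min at room temperature. ADP Quest fluorescence read at ex 530/em 590 nm. IC50 from curves of ≥3 independent tests, measured when inhibition at 10 μM exceeded 30%.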

[4] = test system: HCT-116; experiment: Antiproliferative activity against human HCT116 cells over expressing RSK2 at 100 uM after 48 hrs by MTT assay; type: functional; settings: HCT-116, 48 h; procedure, shortened: as §1
[5] = molecular target: Ribosomal protein S6 kinase beta-1 (Homo sapiens) (UniProt P23443); experiment: Inhibition of p70S6K at 1 uM
[6] = test system: MCF7; experiment: Antiproliferative activity against human MCF7 cells over expressing RSK2 after 48 hrs by MTT assay; type: functional, cell-based; settings: MCF7, 48 h; procedure, shortened: as §1
[7] = molecular target: Ribosomal protein S6 kinase alpha-5 (Homo sapiens) (UniProt O75582); settings: 1 uM
[8] = test system: HCT-116; experiment: Antiproliferative activity against human HCT116 cells over expressing RSK2 after 48 hrs by MTT assay; type: functional, cell-based; settings: HCT-116, 48 h; procedure, shortened: as §1
[9] = molecular target: 3-phosphoinositide-dependent protein kinase 1 (Homo sapiens) (UniProt O15530); experiment: Inhibition of PDK1 at 1 uM
[10] = molecular target: Mitogen-activated protein kinase 1 (Homo sapiens) (UniProt P28482); experiment: Inhibition of ERK2 at 1 uM
[11] = molecular target: Ephrin type-A receptor 2 (Homo sapiens) (UniProt P29317); experiment: Inhibition of EPHA2 at 10 uM by ELISA based method
Procedure, shortened: (§2)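 Tyrosine kinase profiling by ELISA-based method, ATP at Km for each enzyme; percent inhibition at 10 μM, mean of at least two independent tests.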

[12] = molecular target: Mitogen-activated protein kinase 8 (Homo sapiens) (UniProt P45983); experiment: Inhibition of JNK1 at 1 uM
[13] = molecular target: Mast/stem cell growth factor receptor Kit (Homo sapiens) (UniProt P10721); experiment: Inhibition of c-Kit at 10 uM by ELISA based method; procedure, shortened: as §2
[14] = molecular target: Vascular endothelial growth factor receptor 2 (Homo sapiens) (UniProt P35968); experiment: Inhibition of KDR at 10 uM by ELISA based method; procedure, shortened: as §2
[15] = molecular target: Proto-oncogene tyrosine-protein kinase receptor Ret (Homo sapiens) (UniProt P07949); experiment: Inhibition of RET at 10 uM by ELISA based method; procedure, shortened: as §2
[16] = molecular target: Tyrosine-protein kinase ABL1 (Homo sapiens) (UniProt P00519); experiment: Inhibition of ABL at 10 uM by ELISA based method; procedure, shortened: as §2
[17] = molecular target: Mitogen-activated protein kinase 14 (Homo sapiens) (UniProt Q16539); experiment: Inhibition of p38alpha at 1 uM
[18] = test system: HCT-116; experiment: Antiproliferative activity against human HCT116 cells over expressing RSK2 at 10 uM after 48 hrs by MTT assay; type: functional; settings: HCT-116, 48 h
[19] = molecular target: Protein kinase C alpha type (Homo sapiens) (UniProt P17252); experiment: Inhibition of PKCalpha at 1 uM
[20] = molecular target: Proto-oncogene tyrosine-protein kinase Src (Homo sapiens) (UniProt P12931); experiment: Inhibition of c-Src at 10 uM by ELISA based method; procedure, shortened: as §2
[21] = molecular target: Fibroblast growth factor receptor 1 (Homo sapiens) (UniProt P11362); experiment: Inhibition of FGFR1 at 10 uM by ELISA based method; procedure, shortened: as §2
[22] = test system: MDA-MB-231; experiment: Antiproliferative activity against human MDA-MB-231 cells over expressing RSK2 after 48 hrs by MTT assay; type: functional, cell-based; settings: MDA-MB-231, 48 h; procedure, shortened: as §1
[23] = test system: MDA-MB-231; experiment: Antiproliferative activity against human MDA-MB-231 cells over expressing RSK2 at 10 uM after 48 hrs by MTT assay; type: functional; settings: MDA-MB-231, 48 h
[24] = molecular target: T1, Ribosomal protein S6 kinase alpha-3; settings: 1 uM
[25] = molecular target: Epidermal growth factor receptor (Homo sapiens) (UniProt P00533); experiment: Inhibition of EGFR at 10 uM by ELISA based method; procedure, shortened: as §2
[26] = molecular target: Vascular endothelial growth factor receptor 1 (Homo sapiens) (UniProt P17948); experiment: Inhibition of Flt1 at 10 uM by ELISA based method; procedure, shortened: as §2
[27] = test system: MCF7; experiment: Antiproliferative activity against human MCF7 cells over expressing RSK2 at 10 uM after 48 hrs by MTT assay; type: functional; settings: MCF7, 48 h
[28] = molecular target: Platelet-derived growth factor receptor alpha (Homo sapiens) (UniProt P16234); experiment: Inhibition of PDGFRalpha at 10 uM by ELISA based method; procedure, shortened: as §2
[29] = molecular target: Platelet-derived growth factor receptor beta (Homo sapiens) (UniProt P09619); experiment: Inhibition of PDGFRbeta at 10 uM by ELISA based method; procedure, shortened: as §2
Chain of Platelet-derived growth factor receptor beta (Homo sapiens) (P09619 whole entry): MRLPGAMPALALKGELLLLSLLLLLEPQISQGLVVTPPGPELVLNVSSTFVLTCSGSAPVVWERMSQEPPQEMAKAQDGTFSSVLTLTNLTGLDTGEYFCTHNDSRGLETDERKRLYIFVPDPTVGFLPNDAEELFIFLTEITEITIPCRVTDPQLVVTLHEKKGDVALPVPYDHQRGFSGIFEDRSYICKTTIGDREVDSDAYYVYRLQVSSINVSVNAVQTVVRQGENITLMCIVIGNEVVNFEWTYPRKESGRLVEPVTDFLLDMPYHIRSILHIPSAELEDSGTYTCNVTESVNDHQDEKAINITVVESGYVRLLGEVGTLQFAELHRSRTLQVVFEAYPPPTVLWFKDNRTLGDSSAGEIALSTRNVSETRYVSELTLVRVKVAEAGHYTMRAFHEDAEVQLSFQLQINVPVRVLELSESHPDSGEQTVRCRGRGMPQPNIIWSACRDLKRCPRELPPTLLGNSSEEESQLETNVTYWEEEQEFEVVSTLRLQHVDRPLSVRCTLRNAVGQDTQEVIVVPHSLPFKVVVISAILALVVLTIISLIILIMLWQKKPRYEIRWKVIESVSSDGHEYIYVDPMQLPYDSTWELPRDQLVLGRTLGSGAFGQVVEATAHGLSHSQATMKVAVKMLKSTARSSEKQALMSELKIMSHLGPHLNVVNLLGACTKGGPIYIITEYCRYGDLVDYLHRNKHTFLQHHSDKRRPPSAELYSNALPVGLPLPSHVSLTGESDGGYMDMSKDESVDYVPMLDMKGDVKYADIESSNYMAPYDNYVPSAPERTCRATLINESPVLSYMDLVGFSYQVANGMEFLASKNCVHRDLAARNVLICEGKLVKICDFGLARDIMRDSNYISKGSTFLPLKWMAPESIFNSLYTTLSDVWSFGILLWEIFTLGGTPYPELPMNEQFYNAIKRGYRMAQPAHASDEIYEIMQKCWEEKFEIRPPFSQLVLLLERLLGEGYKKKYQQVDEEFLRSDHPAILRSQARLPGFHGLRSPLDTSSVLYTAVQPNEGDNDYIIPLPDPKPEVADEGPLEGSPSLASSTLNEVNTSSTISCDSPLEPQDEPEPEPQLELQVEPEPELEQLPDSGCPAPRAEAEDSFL

T1 sequence (P51812 whole entry): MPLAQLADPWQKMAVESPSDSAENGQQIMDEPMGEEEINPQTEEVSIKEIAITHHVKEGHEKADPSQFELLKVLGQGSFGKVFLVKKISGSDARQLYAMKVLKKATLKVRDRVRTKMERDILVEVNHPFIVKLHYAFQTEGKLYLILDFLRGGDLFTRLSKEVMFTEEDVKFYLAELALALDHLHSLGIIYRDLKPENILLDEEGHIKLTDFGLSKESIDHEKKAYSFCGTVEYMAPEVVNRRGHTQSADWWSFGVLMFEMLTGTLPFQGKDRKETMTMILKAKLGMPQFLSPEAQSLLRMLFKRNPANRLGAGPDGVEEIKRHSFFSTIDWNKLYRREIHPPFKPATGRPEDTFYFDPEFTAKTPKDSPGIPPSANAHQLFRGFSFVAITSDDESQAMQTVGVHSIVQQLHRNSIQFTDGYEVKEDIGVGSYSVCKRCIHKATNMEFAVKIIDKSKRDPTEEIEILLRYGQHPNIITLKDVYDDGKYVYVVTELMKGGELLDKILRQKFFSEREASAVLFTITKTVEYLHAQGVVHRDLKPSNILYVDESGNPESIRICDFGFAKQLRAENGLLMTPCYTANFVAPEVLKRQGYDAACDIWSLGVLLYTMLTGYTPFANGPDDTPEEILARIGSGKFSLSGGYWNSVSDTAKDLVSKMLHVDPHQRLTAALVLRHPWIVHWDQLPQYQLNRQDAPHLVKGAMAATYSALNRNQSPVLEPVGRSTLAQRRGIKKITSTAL
Chain of Ephrin type-A receptor 2 (Homo sapiens) (P29317 whole entry): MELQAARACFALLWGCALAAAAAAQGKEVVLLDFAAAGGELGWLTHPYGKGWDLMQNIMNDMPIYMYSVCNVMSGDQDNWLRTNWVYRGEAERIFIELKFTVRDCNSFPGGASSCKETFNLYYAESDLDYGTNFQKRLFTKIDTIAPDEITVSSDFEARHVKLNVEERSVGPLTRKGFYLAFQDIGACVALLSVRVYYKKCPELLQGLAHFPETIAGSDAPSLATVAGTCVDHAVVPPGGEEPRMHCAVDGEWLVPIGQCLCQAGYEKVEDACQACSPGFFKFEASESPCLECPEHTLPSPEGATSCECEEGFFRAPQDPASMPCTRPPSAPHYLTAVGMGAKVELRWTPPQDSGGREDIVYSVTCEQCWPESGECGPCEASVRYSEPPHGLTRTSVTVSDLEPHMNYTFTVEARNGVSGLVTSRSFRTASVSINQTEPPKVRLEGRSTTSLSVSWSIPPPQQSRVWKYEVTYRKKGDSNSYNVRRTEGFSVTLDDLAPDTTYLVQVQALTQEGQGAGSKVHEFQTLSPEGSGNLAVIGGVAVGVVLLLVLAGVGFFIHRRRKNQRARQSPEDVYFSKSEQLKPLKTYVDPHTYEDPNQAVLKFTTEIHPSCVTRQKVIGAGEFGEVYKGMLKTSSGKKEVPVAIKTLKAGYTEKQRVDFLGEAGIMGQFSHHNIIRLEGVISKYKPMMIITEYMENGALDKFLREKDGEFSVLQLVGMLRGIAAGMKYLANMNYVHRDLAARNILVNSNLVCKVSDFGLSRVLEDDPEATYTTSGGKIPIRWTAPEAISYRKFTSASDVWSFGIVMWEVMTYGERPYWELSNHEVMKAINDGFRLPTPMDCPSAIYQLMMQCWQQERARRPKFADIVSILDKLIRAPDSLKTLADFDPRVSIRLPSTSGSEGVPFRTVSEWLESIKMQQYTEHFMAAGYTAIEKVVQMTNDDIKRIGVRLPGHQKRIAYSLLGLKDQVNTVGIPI
Chain of Fibroblast growth factor receptor 1 (Homo sapiens) (P11362 22-822 limits assumed): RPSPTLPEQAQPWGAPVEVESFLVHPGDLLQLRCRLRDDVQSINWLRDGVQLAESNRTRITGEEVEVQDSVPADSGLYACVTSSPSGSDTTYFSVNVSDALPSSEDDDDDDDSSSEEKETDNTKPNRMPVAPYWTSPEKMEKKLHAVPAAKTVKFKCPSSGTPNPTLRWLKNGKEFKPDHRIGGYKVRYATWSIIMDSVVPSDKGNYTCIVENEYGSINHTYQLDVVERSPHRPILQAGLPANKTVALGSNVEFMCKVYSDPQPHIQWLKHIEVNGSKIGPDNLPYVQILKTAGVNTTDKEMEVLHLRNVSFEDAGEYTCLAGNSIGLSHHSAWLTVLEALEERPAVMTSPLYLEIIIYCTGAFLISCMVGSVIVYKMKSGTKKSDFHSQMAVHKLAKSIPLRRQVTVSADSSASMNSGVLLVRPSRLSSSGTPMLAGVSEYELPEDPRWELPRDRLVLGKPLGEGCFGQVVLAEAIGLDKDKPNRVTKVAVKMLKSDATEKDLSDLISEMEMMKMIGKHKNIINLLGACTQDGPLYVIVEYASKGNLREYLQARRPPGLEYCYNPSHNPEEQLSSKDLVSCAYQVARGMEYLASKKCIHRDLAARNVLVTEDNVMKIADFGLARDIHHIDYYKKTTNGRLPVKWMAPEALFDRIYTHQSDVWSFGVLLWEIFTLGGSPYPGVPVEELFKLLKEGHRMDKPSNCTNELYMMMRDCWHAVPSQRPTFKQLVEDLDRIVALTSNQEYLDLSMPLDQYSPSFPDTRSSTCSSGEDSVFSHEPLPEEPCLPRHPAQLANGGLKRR
Chain of Epidermal growth factor receptor (Homo sapiens) (P00533 whole entry): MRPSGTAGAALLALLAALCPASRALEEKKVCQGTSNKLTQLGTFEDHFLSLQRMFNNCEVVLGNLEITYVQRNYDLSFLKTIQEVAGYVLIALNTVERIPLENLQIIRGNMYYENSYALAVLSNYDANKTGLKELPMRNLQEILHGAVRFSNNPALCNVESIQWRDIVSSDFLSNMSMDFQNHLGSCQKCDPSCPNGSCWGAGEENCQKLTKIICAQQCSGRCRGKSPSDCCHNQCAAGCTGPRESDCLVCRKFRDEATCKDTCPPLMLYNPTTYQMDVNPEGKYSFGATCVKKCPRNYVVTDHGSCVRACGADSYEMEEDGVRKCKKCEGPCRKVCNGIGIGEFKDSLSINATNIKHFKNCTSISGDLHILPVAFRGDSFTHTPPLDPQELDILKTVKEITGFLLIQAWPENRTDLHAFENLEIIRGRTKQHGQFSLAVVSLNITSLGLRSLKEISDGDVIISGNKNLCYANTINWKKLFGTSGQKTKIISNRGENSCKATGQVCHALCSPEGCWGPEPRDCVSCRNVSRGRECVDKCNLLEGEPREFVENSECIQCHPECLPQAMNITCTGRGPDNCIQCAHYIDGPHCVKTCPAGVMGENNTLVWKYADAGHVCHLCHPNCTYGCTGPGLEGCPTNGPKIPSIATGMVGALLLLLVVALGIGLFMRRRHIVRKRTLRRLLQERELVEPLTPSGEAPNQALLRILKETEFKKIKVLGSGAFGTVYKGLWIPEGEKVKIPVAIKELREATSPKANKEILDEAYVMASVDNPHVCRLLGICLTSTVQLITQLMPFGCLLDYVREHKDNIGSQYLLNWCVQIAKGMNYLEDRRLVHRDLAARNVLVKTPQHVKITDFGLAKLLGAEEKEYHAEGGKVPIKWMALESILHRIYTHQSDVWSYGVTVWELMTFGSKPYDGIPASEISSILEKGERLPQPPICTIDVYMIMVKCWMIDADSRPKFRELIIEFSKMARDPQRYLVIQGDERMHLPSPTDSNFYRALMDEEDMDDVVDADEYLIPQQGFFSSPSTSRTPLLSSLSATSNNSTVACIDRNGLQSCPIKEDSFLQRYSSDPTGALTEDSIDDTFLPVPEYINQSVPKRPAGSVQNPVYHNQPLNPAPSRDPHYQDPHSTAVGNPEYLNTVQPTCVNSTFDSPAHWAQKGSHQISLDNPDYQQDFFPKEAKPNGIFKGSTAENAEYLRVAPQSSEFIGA

Compound: O=C(NNc1ccc(C(F)(F)F)cn1)c1ccccc1Cl
IC50 [3]: 13200 nM

Compound: Cn1cc(C2=C(c3cn(CCCSC(=N)N)c4ccccc34)C(=O)NC2=O)c2ccccc21 [BISINDOLYLMALEIMIDE IX]
inhibition [5]: 94%
IC50 [6]: 1960 nM
inhibition [7]: 98%
IC50 [8]: 840 nM
inhibition [9]: 16%
inhibition [10]: 3%
inhibition [11]: 70.7%
inhibition [12]: 5%
inhibition [13]: 58%
inhibition [14]: 74.4%
inhibition [15]: 71.8%
inhibition [16]: 37.9%
inhibition [17]: 16%
inhibition at 10 µM [18]: 95.2%
inhibition [19]: 97%
inhibition [20]: 37.4%
inhibition [21]: 61.2%
IC50 [22]: 1770 nM
inhibition at 10 µM [23]: 97.1%
inhibition [24]: 98%
inhibition [25]: 36.6%
IC50 [3]: 10 nM
inhibition [26]: 73.2%
inhibition at 10 µM [27]: 95.3%
inhibition [28]: 32.6%
inhibition [29]: 32.4%

Compound: O=C(O)c1ccc(/N=N/c2ccc(O)c3ncccc23)cc1
inhibition at 100 µM [1]: 22.2%
inhibition at 100 µM [2]: 36.7%
IC50 [3]: 3470 nM
inhibition at 100 µM [4]: 28.4%

Compound: COc1cc(/C=N/n2cnnc2)cc(I)c1O
IC50 [3]: 16200 nM

Compound: O=C1c2ccccc2C(=O)N1CNc1ccc(N2CCOCC2)cc1
inhibition at 100 µM [1]: 6.89%
inhibition at 100 µM [2]: 31.2%
IC50 [3]: 950 nM
inhibition at 100 µM [4]: 13.2%

Compound: Clc1ccc2c(c1)SNC(c1ccccc1)=N2
inhibition at 100 µM [1]: 0%
inhibition at 100 µM [2]: 3.6%
IC50 [3]: 2880 nM
inhibition at 100 µM [4]: 6.5%

More lines, main results first:

IC50 [3]: 1060 nM
Compound: Cc1cc(N)cc2[nH]c(-c3ccccc3)nc12
inhibition at 100 µM [1]: 45.8%
inhibition at 100 µM [2]: 21.3%
inhibition at 100 µM [4]: 32.6%

IC50 [3]: 320 nM
Compound: Cc1c(N)ccc2nc(-c3ccc(N)cc3)[nH]c12

IC50 [8]: > 100000 nM
IC50 [22]: > 100000 nM
IC50 [3]: 3030 nM
Compound: O=C(Nc1ccccc1O)c1cnns1
inhibition at 100 µM [1]: 46.5%
inhibition at 100 µM [2]: 32.7%
inhibition at 100 µM [4]: 43.2%

From ChEMBL document CHEMBL1773035, “SHAFTS: a hybrid approach for 3D molecular similarity calculation. 2. Prospective case study in the discovery of diverse p90 ribosomal S6 protein kinase 2 inhibitors to suppress cell migration” (J Med Chem, 2011)
